Experimental data from ChEMBL document CHEMBL2417369, “Synthesis and evaluation of heteroaryl substituted diazaspirocycles as scaffolds to probe the ATP-binding site of protein kinases” (Bioorg Med Chem, 2013).

Legend:
[1] = target: Protein kinase C (PKC) (Homo sapiens) (UniProt O94806+P41743+P17252+P05129+Q05655+P05771+Q05513+Q02156+P24723+Q15139+Q04759); assay: Inhibition of PKC (unknown origin) at 30 uM by microfluidic mobility shift assay relative to control
Summary of the method: (§1)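 Single-point screen in a 24-enzyme kinase panel using a microfluidic assay. Each compound was tested at […] with ATP at roughly the Km for each enzyme. The pan-AGC inhibitor H-89 served as an internal control on every plate.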

[2] = target: RAC-alpha serine/threonine-protein kinase (Homo sapiens, UniProt P31749); assay: Inhibition of AKT1 (unknown origin) at 30 uM by microfluidic mobility shift assay relative to control; summary of the method: as §1
Chain of RAC-alpha serine/threonine-protein kinase (P31749 whole entry): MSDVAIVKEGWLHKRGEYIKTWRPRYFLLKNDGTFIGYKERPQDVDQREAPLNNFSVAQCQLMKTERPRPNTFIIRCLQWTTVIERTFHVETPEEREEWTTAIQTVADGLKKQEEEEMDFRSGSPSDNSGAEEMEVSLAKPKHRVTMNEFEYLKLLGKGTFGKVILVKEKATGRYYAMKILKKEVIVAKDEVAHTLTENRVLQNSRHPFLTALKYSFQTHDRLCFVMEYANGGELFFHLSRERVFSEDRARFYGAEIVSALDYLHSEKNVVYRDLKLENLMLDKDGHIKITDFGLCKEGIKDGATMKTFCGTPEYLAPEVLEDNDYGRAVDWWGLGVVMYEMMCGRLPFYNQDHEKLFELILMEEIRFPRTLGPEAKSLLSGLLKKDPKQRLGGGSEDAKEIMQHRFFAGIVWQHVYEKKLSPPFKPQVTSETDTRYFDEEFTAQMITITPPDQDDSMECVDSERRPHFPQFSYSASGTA

[3] = target: Serine/threonine-protein kinase Chk2 (Homo sapiens, UniProt O96017); assay: Inhibition of CHK2 (unknown origin) at 30 uM by microfluidic mobility shift assay relative to control; summary of the method: as §1
[4] = target: Mitogen-activated protein kinase 1 (Homo sapiens, UniProt P28482); assay: Inhibition of ERK2 (unknown origin) at 30 uM by microfluidic mobility shift assay relative to control; summary of the method: as §1
Chain of Mitogen-activated protein kinase 1 (P28482 whole entry): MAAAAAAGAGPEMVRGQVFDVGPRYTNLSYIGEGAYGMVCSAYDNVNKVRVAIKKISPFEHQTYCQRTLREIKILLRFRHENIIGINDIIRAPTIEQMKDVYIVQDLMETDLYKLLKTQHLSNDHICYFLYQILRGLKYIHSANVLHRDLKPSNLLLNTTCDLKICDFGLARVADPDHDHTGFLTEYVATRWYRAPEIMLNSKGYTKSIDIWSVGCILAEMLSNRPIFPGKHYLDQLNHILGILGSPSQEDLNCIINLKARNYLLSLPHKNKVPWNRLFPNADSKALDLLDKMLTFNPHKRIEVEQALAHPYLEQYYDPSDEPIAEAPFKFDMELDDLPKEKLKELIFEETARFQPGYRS

[5] = target: T1, MAP kinase-activated protein kinase 5 (Homo sapiens) (UniProt Q8IW41); assay: Inhibition of MAPKAPK5 (unknown origin) at 30 uM by microfluidic mobility shift assay relative to control; summary of the method: as §1
T1 sequence (whole entry): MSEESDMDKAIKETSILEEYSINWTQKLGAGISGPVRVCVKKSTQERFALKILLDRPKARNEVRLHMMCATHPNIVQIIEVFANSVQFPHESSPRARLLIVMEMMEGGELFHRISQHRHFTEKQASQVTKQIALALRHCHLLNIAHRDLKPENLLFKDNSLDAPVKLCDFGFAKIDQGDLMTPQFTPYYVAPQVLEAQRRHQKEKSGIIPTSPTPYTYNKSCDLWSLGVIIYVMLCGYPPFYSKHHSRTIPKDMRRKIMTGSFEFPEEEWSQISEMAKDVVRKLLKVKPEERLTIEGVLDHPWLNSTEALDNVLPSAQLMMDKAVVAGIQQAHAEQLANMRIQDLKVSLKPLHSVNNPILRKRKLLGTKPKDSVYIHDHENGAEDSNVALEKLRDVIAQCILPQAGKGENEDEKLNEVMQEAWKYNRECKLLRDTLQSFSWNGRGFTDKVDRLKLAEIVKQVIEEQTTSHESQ

[6] = target: Tyrosine-protein kinase Lyn (Homo sapiens, UniProt P07948); assay: Inhibition of LYN (unknown origin) at 30 uM by microfluidic mobility shift assay relative to control; summary of the method: as §1
Homo sapiens = organism: Homo sapiens; assay: Inhibition of PKA (unknown origin) at 30 uM by microfluidic mobility shift assay relative to control; summary of the method: as §1
[7] = target: Tyrosine-protein kinase ABL1 (Homo sapiens, UniProt P00519); assay: Inhibition of ABL (unknown origin) at 30 uM by microfluidic mobility shift assay relative to control; summary of the method: as §1
Chain of Tyrosine-protein kinase ABL1 (P00519 whole entry): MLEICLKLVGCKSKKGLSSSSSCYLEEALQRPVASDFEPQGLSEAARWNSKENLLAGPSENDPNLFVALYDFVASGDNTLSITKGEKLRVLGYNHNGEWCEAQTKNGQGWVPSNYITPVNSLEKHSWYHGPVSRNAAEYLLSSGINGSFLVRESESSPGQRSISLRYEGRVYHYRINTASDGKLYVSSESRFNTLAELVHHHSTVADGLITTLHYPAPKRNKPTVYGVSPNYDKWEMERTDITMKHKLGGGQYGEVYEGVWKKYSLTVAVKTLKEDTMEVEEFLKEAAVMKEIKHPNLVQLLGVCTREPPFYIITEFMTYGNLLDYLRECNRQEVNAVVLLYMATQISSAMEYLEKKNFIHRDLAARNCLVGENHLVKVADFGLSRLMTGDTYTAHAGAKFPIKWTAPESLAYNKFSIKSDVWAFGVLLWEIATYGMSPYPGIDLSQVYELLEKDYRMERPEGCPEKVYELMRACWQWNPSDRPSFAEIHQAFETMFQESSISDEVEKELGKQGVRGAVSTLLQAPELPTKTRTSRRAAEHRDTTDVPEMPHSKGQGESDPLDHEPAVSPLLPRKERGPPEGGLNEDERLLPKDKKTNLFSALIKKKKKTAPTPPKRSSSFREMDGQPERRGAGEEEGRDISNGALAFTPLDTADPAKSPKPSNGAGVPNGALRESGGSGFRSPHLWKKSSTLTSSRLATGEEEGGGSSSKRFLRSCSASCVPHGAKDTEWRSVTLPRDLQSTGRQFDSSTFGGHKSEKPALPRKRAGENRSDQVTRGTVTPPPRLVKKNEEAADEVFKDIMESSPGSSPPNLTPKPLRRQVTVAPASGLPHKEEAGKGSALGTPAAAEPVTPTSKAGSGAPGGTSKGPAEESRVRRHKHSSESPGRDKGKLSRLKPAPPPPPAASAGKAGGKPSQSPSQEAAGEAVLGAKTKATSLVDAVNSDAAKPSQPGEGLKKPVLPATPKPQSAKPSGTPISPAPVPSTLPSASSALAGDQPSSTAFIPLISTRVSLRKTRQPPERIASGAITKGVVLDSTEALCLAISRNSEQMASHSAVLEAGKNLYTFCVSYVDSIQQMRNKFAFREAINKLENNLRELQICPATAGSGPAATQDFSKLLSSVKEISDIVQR

[8] = target: Glycogen synthase kinase-3 beta (Homo sapiens, UniProt P49841); assay: Inhibition of GSK3beta (unknown origin) at 30 uM by microfluidic mobility shift assay relative to control; summary of the method: as §1
Chain of Glycogen synthase kinase-3 beta (P49841 whole entry, looked up): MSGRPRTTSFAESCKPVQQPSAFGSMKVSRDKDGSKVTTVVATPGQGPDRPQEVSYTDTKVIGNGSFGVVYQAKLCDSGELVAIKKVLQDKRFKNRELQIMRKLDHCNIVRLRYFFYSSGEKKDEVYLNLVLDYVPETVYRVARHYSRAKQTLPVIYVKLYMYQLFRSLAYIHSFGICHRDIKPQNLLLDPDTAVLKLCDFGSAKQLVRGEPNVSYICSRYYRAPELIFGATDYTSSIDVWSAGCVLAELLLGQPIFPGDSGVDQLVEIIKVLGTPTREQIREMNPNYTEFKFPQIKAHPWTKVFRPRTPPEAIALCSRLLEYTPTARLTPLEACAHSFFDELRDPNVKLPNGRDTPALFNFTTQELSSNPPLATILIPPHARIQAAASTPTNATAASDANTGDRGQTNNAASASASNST

[9] = target: Tyrosine-protein kinase Lck (Homo sapiens, UniProt P06239); assay: Inhibition of LCK (unknown origin) at 30 uM by microfluidic mobility shift assay relative to control; summary of the method: as §1
Chain of Tyrosine-protein kinase Lck (P06239 2-509 limits assumed): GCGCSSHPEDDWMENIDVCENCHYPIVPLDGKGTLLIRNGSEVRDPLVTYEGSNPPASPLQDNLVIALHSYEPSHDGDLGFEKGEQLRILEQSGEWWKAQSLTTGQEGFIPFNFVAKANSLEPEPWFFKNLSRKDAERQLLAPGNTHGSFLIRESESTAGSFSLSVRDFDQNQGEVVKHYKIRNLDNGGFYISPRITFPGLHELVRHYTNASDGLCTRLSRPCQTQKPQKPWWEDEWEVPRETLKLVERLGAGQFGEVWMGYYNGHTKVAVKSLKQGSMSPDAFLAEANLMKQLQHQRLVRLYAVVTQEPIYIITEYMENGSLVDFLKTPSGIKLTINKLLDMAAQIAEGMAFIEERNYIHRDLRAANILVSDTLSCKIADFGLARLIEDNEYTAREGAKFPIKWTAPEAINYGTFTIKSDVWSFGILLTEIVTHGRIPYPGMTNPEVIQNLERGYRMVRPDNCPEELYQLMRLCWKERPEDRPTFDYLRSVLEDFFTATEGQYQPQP

[10] = target: Ribosomal protein S6 kinase alpha-1 (Homo sapiens, UniProt Q15418); assay: Inhibition of RSK1 (unknown origin) at 30 uM by microfluidic mobility shift assay relative to control; summary of the method: as §1
Chain of Ribosomal protein S6 kinase alpha-1 (Q15418 whole entry): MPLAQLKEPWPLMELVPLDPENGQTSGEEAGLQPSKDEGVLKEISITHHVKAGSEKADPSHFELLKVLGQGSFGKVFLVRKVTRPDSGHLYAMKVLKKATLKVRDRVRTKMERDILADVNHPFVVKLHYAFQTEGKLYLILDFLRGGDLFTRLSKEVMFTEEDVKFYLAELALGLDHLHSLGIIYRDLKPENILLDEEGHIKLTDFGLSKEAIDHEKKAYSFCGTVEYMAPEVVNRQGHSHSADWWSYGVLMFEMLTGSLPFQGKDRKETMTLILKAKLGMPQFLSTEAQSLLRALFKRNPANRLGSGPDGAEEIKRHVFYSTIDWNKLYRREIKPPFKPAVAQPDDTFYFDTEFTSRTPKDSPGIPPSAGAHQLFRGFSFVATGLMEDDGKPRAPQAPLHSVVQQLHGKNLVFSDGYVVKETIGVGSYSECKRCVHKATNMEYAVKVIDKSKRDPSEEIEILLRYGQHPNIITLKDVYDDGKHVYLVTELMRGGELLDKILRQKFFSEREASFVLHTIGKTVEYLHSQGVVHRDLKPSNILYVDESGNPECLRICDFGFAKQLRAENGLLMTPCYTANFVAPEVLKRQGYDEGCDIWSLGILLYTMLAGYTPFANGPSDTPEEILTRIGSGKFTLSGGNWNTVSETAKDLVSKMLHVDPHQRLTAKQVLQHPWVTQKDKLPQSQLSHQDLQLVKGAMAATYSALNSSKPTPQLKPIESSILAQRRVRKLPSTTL

[11] = target: Tyrosine-protein kinase Fyn (Homo sapiens, UniProt P06241); assay: Inhibition of FYN (unknown origin) at 30 uM by microfluidic mobility shift assay relative to control; summary of the method: as §1
[12] = target: RAC-beta serine/threonine-protein kinase (Homo sapiens, UniProt P31751); assay: Inhibition of AKT2 (unknown origin) at 30 uM by microfluidic mobility shift assay relative to control; summary of the method: as §1
Chain of RAC-beta serine/threonine-protein kinase (P31751 whole entry): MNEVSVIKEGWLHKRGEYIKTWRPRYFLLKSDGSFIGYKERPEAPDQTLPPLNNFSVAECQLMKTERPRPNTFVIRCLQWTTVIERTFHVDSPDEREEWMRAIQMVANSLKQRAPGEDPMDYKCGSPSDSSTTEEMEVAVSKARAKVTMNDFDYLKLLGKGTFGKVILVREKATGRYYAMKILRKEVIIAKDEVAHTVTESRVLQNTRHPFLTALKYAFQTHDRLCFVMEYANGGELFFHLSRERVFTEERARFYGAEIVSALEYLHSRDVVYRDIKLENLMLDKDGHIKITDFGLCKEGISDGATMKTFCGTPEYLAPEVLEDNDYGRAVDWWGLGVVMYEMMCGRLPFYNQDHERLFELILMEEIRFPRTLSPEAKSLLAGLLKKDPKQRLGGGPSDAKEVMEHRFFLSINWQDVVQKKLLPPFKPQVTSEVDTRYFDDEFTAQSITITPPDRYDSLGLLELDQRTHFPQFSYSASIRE

[13] = target: Mitogen-activated protein kinase 14 (Homo sapiens) (UniProt Q16539); assay: Inhibition of p38alpha (unknown origin) at 30 uM by microfluidic mobility shift assay relative to control; summary of the method: as §1
Chain of Mitogen-activated protein kinase 14 (Homo sapiens) (Q16539 whole entry): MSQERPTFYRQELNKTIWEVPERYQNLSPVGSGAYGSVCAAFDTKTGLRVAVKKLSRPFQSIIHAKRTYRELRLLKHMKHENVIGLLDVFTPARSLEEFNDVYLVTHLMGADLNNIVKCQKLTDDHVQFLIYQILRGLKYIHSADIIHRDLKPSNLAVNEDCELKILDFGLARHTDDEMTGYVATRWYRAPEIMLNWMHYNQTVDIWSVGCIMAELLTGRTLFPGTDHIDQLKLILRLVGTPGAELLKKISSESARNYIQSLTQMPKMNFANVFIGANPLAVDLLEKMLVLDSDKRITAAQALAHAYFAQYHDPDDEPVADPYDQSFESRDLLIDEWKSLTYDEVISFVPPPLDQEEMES

[14] = target: Proto-oncogene tyrosine-protein kinase Src (Homo sapiens, UniProt P12931); assay: Inhibition of SRC (unknown origin) at 30 uM by microfluidic mobility shift assay relative to control; summary of the method: as §1
[15] = target: Insulin receptor (Homo sapiens) (UniProt P06213); assay: Inhibition of INSR (unknown origin) at 30 uM by microfluidic mobility shift assay relative to control; summary of the method: as §1
[16] = target: T2, Serine/threonine-protein kinase Chk1 (Homo sapiens) (UniProt O14757); assay: Inhibition of CHK1 (unknown origin) at 30 uM by microfluidic mobility shift assay relative to control; summary of the method: as §1
T2 sequence (whole entry): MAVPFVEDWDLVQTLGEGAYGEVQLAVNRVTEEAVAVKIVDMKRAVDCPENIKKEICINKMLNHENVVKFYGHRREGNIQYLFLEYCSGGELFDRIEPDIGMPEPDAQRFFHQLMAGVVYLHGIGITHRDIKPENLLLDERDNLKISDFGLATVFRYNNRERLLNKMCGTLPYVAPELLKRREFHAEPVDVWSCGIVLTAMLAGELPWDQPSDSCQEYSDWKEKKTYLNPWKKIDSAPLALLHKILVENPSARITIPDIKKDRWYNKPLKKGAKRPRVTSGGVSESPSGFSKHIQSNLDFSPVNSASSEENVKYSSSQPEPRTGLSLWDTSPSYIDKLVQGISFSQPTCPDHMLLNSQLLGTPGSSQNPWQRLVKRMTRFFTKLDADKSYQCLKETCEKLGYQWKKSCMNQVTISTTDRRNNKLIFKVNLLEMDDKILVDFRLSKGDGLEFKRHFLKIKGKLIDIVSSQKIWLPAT

[17] = target: Mitogen-activated protein kinase 3 (Homo sapiens, UniProt P27361); assay: Inhibition of ERK1 (unknown origin) at 30 uM by microfluidic mobility shift assay relative to control; summary of the method: as §1
Chain of Mitogen-activated protein kinase 3 (P27361 whole entry): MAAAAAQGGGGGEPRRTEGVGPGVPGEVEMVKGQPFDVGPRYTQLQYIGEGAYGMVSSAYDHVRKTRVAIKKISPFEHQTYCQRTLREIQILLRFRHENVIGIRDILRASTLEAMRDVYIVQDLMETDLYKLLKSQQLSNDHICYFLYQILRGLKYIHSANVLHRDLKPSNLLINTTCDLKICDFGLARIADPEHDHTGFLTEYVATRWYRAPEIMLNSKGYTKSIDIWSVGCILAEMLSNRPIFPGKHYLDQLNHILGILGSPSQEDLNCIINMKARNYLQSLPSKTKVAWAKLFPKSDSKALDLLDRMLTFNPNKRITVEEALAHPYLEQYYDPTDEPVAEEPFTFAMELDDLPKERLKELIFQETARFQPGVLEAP

| SMILES | inhibition [1] | inhibition [2] | inhibition [3] | inhibition [4] | inhibition [5] | inhibition [6] | inhibition (Homo sapiens) | inhibition [7] | inhibition [8] | inhibition [9] | inhibition [10] | inhibition [11] | inhibition [12] | inhibition [13] | inhibition [14] | inhibition [15] | inhibition [16] | inhibition [17] |
| --- | --- | --- | --- | --- | --- | --- | --- | --- | --- | --- | --- | --- | --- | --- | --- | --- | --- | --- |
| NC1(Cc2ccccc2)CCN(S(=O)(=O)c2cccc3cnccc23)CC1 | 12% | 15% | 8% | 17% | 0% | 10% | 80% | 7% | 19% | 15% | 42% | 5% | 13% | 10% | 6% | 4% | 4% | 10% |
| NC1(Cc2ccccc2)CCN(c2ncnc3[nH]cnc23)CC1 | 0% | 93% | 74% | 67% | 40% | 72% | 96% | 45% | 53% | 71% | 94% | 39% | 74% | 11% | 63% | 0% | 62% | 41% |
| O=S(=O)(c1cccc2cnccc12)N1CCC2(CCCCN2)CC1 | 0% | 27% | 26% | 9% | 25% | 18% | 89% | 12% | 28% | 15% | 66% | 9% | 10% | 7% | 12% | 3% | 0% | 0% |
| c1nc(N2CCC3(CCCN3)CC2)c2nc[nH]c2n1 | 0% | 91% | 81% | 50% | 29% | 20% | 98% | 26% | 19% | 21% | 72% | 31% | 72% | 2% | 24% | 2% | 85% | 53% |
| c1nc(N2CCC3(CCNC3)CC2)c2nc[nH]c2n1 | 26% | 94% | 64% | 38% | 41% | 65% | 99% | 80% | 39% | 86% | 77% | 84% | 70% | 3% | 61% | 6% | 84% | 39% |
| c1nc(N2CCCC23CCNCC3)c2nc[nH]c2n1 | 0% | 12% | 26% | 10% | 8% | 5% | 39% | 8% | 43% | 9% | 13% | 14% | 0% | 5% | 6% | 9% | 8% | 13% |
| c1nc(N2CCCC3(CCCNC3)C2)c2nc[nH]c2n1 (stereo unspecified) | 3% | 77% | 26% | 15% | 8% | 2% | 89% | 5% | 15% | 7% | 39% | 8% | 37% | 5% | 5% | 4% | 37% | 19% |
| c1nc(N2CCCC3(CCNCC3)C2)c2nc[nH]c2n1 | 21% | 85% | 35% | 28% | 3% | 33% | 98% | 32% | 32% | 15% | 71% | 33% | 26% | 2% | 19% | 3% | 71% | 16% |
| c1ccc(C2CCNC3(CCN(c4ncnc5[nH]cnc45)CC3)C2)cc1 (racemic) | 0% | 99% | 75% | 54% | 18% | 75% | 100% | 39% | 20% | 73% | 85% | 56% | 89% | 0% | 76% | 2% | 77% | 39% |
| c1ccc(CC2CCNC3(CCN(c4ncnc5[nH]cnc45)CC3)C2)cc1 (racemic) | 0% | 101% | 98% | 74% | 8% | 53% | 101% | 16% | 21% | 60% | 90% | 28% | 98% | 10% | 64% | 0% | 84% | 66% |
| O=C(O)C1CCC2(CCN(c3ncnc4[nH]cnc34)CC2)NC1 (racemic) | 0% | 40% | 2% | 37% | 0% | 16% | 78% | 2% | 28% | 15% | 97% | 5% | 17% | 21% | 20% | 44% | 0% | 36% |
| c1ccc(CC2CCC3(CCN(c4ncnc5[nH]cnc45)CC3)NC2)cc1 (racemic) | 1% | 80% | 58% | 41% | 7% | 35% | 95% | 31% | 14% | 44% | 48% | 20% | 36% | 6% | 33% | 18% | 67% | 31% |
